Assay results as given in ChEMBL document CHEMBL3779892, “Increasing the binding affinity of VEGFR-2 inhibitors by extending their hydrophobic interaction with the active site: Design, synthesis and biological evaluation of 1-substituted-4-(4-methoxybenzyl)phthalazine derivatives” (Eur J Med Chem, 2016).

Assays:
Assay type in all cases: functional
MDA-MB-468 = assay: Growth inhibition of human MDA-MB-468 cells at 10 uM after 48 hrs by sulforhodamine B assay; conditions: MDA-MB-468, 48 h, read-out: GI
In short: (§1)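 Run at NCI on the 60-line panel. Cells grown in RPMI 1640 with 5% FBS and 2 mM L-glutamine, plated at 5000–40,000 cells/well by doubling time, and held 24 h at 37 °C before dosing. Drug (DMSO stock) given at a single final 10 µM in triplicate wells for 48 h. Adherent cells fixed with cold TCA (10% final), suspension cells with 16% TCA. SRB stain read at 515 nm. Percent growth from Tz, C and Ti.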

786-0 = assay: Growth inhibition of human 786-0 cells at 10 uM after 48 hrs by sulforhodamine B assay; conditions: 786-0, 48 h, read-out: GI; in short: as §1
SK-MEL-5 = assay: Growth inhibition of human SK-MEL-5 cells at 10 uM after 48 hrs by sulforhodamine B assay; conditions: SK-MEL-5, 48 h, read-out: GI; in short: as §1
[1] = Growth inhibition of human SNB75 cells at 10 uM after 48 hrs by sulforhodamine B assay; conditions: SNB-75, 48 h, read-out: GI; in short: as §1
[2] = Growth inhibition of human UACC257 cells at 10 uM after 48 hrs by sulforhodamine B assay; conditions: UACC-257, 48 h, read-out: GI
In short: (§2)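 NCI-60 panel, adherent cells grown in RPMI 1640 with 5% FBS and 2 mM L-glutamine, plated at 5000–40,000 cells/well and preincubated 24 h at 37 °C, 5% CO2. 10 µM final compound from DMSO stock, triplicate wells, 48 h. Fixed with cold TCA (10% final, 60 min, 4 °C) and stained with 0.4% SRB. Absorbance read at 515 nm; growth calculated against time-zero and control wells.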

[3] = Growth inhibition of human OVCAR3 cells at 10 uM after 48 hrs by sulforhodamine B assay; conditions: OVCAR-3, 48 h, read-out: GI; in short: as §1
[4] = Growth inhibition of human HCC2998 cells at 10 uM after 48 hrs by sulforhodamine B assay; conditions: HCC 2998, 48 h, read-out: GI; in short: as §1
MDA-MB-435 = assay: Growth inhibition of human MDA-MB-435 cells at 10 uM after 48 hrs by sulforhodamine B assay; conditions: MDA-MB-435, 48 h, read-out: GI; in short: as §1
[5] = Growth inhibition of human SW620 cells at 10 uM after 48 hrs by sulforhodamine B assay; conditions: SW-620, 48 h, read-out: GI; in short: as §2
KM12 = assay: Growth inhibition of human KM12 cells at 10 uM after 48 hrs by sulforhodamine B assay; conditions: KM12, 48 h, read-out: GI; in short: as §1
[6] = Growth inhibition of human MOLT4 cells at 10 uM after 48 hrs by sulforhodamine B assay; conditions: MOLT-4, 48 h, read-out: GI; in short: as §1
[7] = Growth inhibition of human DU145 cells at 10 uM after 48 hrs by sulforhodamine B assay; conditions: DU-145, 48 h, read-out: GI; in short: as §1
SN12C = assay: Growth inhibition of human SN12C cells at 10 uM after 48 hrs by sulforhodamine B assay; conditions: read-out: GI; in short: as §1
[8] = Growth inhibition of human HCT116 cells at 10 uM after 48 hrs by sulforhodamine B assay; conditions: HCT-116, 48 h, read-out: GI; in short: as §1
[9] = Growth inhibition of human RPMI8226 cells at 10 uM after 48 hrs by sulforhodamine B assay; conditions: RPMI-8226, 48 h, read-out: GI; in short: as §1
[10] = Growth inhibition of human PC3 cells at 10 uM after 48 hrs by sulforhodamine B assay; conditions: PC-3, 48 h, read-out: GI; in short: as §1
A498 = assay: Growth inhibition of human A498 cells at 10 uM after 48 hrs by sulforhodamine B assay; conditions: A498, 48 h, read-out: GI; in short: as §1
SR = assay: Growth inhibition of human SR cells at 10 uM after 48 hrs by sulforhodamine B assay; conditions: read-out: GI
In short: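 NCI-60 screen. Cells were grown in RPMI 1640 with 5% FBS and 2 mM L-glutamine, plated at 5000–40,000 cells/well and held 24 h at 37 °C, 5% CO2. Single 10 µM final dose from DMSO stock, triplicate wells, 48 h. Settled cells were fixed with 80% TCA (16% final) and stained with 0.4% SRB. Dye was solubilized in 10 mM Tris and read at 515 nm. Growth was calculated against time-zero and untreated wells.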

[11] = Growth inhibition of human TK10 cells at 10 uM after 48 hrs by sulforhodamine B assay; conditions: TK-10, 48 h, read-out: GI; in short: as §2
[12] = Growth inhibition of human Hs 578T cells at 10 uM after 48 hrs by sulforhodamine B assay; conditions: read-out: GI; in short: as §1

Row | SMILES | inhibition of growth at 10 µM (MDA-MB-468) | inhibition of growth at 10 µM (786-0) | inhibition of growth at 10 µM (SK-MEL-5) | inhibition of growth at 10 µM [1] | inhibition of growth at 10 µM [2] | inhibition of growth at 10 µM [3] | inhibition of growth at 10 µM [4] | inhibition of growth at 10 µM (MDA-MB-435) | inhibition of growth at 10 µM [5] | inhibition of growth at 10 µM (KM12) | inhibition of growth at 10 µM [6] | inhibition of growth at 10 µM [7] | inhibition of growth at 10 µM (SN12C) | inhibition of growth at 10 µM [8] | inhibition of growth at 10 µM [9] | inhibition of growth at 10 µM [10] | inhibition of growth at 10 µM (A498) | inhibition of growth at 10 µM (SR) | inhibition of growth at 10 µM [11] | inhibition of growth at 10 µM [12]
1 | COc1ccc(Cc2nnc(Nc3ccccc3)c3ccccc23)cc1 | < 30% | < 30% | < 30% | < 30% | < 30% | < 30% | < 30% | < 30% | < 30% | < 30% | < 30% | < 30% | < 30% | < 30% | 58% | < 30% | 35% | 30% | < 30% | < 30%
2 | COc1ccc(Cc2nnc(Nc3cccc(C(F)(F)F)c3)c3ccccc23)cc1 | 42% | 33% | < 30% | < 30% | < 30% | 48% | 31% | < 30% | < 30% | 40% | 60% | < 30% | 46% | 56% | 87% | 49% | 40% | 52% | < 30% | < 30%
3 | COc1ccc(Cc2nnc(Nc3ccc(Cl)cc3)c3ccccc23)cc1 | 42% | 43% | 35% | < 30% | < 30% | 40% | < 30% | 30% | < 30% | 30% | 48% | 42% | 50% | 66% | 69% | 51% | 53% | 54% | 52% | 35%
4 | COc1ccc(Cc2nnc(Nc3cccc(Cl)c3)c3ccccc23)cc1 | 30% | < 30% | < 30% | 32% | < 30% | 34% | < 30% | < 30% | < 30% | < 30% | 37% | < 30% | 34% | 49% | 89% | 42% | 34% | 43% | < 30% | < 30%
5 | COc1ccc(Cc2nnc(Nc3ccc(C#N)cc3)c3ccccc23)cc1 | 30% | < 30% | < 30% | < 30% | < 30% | < 30% | < 30% | < 30% | < 30% | < 30% | < 30% | < 30% | < 30% | < 30% | < 30% | 34% | 30% | < 30% | < 30% | < 30%
